Common to all, as to format: cell-based
Series [1] has as its system SK-N-BE(2). The series can be described thus: Cytotoxicity in human SKNBE2 cells assessed as reduction in cell viability at 0.5 to 5 uM incubated for 18 hrs by Cell Titer-Glo assay. The note with it: dose 0.5-5 µM. An outline of the steps:
(§1)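 Cells seeded at 1.5 million per 10-cm dish. Next day they were replated at 10,000 cells/well and rested 4 h. Ligand or vehicle (water, ethanol or DMSO, by ligand) was added in dose-response format in quadruplicate. After 18 h, viability was read by CellTiter-Glo luminescence. Data are mean ± s.e.m., generally representative of 2 independent experiments. One-way ANOVA versus vehicle.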
On the technique in general: ATP-based viability assays read luminescence as a measure of living cells.

Series [2] has as its system HEK-293T. The series can be described thus: Cytotoxicity in human HEK293T cells assessed as reduction in cell viability at 0.5 to 5 uM incubated for 18 hrs by Cell Titer-Glo assay. The note with it: dose 0.5-5 µM. An outline of the steps:
as §1

In series [3] the test system is PC-12. The series can be described thus: Cytotoxicity in rat PC-12 cells assessed as reduction in cell viability at 0.5 to 5 uM incubated for 18 hrs by Cell Titer-Glo assay. The note with it: pc-12, 18 h, dose 0.5-5 µM. The method in brief: as §1
The subject of series [4] is SK-N-BE(2). The series can be described thus: Cytotoxicity in human SKNBE2 cells assessed as reduction in cell viability at 0.02 to 200 uM incubated for 18 hrs by Cell Titer-Glo assay. The note with it: dose 0.02-200 µM. An outline of the steps:
as §1

The subject of series [5] is PC-12. Briefly: Cytotoxicity in rat PC-12 cells assessed as reduction in cell viability at 0.02 to 200 uM incubated for 18 hrs by Cell Titer-Glo assay. To be noted: pc-12, 18 h, dose 0.02-200 µM. An outline of the steps: as §1
Series [6] concerns HEK-293T. Briefly: Cytotoxicity in human HEK293T cells assessed as reduction in cell viability at 0.02 to 200 uM incubated for 18 hrs by Cell Titer-Glo assay. To be noted: dose 0.02-200 µM. The method in brief:
as §1

The next series deals with SKNBE2. The series can be described thus: Modulation of Gal4-fused VP16 expressed in SKNBE(2) cells co-transfected with UAS repoter gene assessed as increase in luciferase activity at 0.02 to 200 uM incubated for 18 hrs by luciferase reporter gene assay. The note with it: Human alphaherpesvirus 2, filed as modulator, dose 0.02-200 µM. The method in brief: (§2)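 Cells in 10-cm dishes were transfected with Gal4-VP16 expression plasmid (2 μg) plus 5xUAS-luciferase reporter (2 μg) for 18 h. They were replated at 10,000 cells/well for 4 h, then given ligand or vehicle (water, ethanol or DMSO) in quadruplicate for 18 h. Luciferase was read with Britelite Plus. Fold change is versus vehicle-treated cells, with one-way ANOVA versus vehicle.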

In series [7] the test system is PC-12. Briefly: Modulation of Gal4-fused VP16 expressed in PC12 cells co-transfected with UAS repoter gene assessed as increase in luciferase activity at 0.02 to 200 uM incubated for 18 hrs by luciferase reporter gene assay. The note with it: Human alphaherpesvirus 2, filed as modulator, dose 0.02-200 µM. An outline of the steps:
as §2

Series [8] has as its target Nuclear receptor subfamily 4 group A member 2 (Homo sapiens) (UniProt P43354). Briefly: Modulation of full length human Nurr1 expressed in SKNBE(2) cells co-transfected with RXRalpha and luciferase reporter plasmid harboring NurRE response element assessed as increase in luciferase activity incubated for 18 hrs by luciferase-reporter gene assay. The note with it: SKNBE2, filed as modulator, dose 0.0002-200 µM. The method in brief: (§3)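 SK-N-BE(2)-C cells were kept in 1:1 EMEM/F12 with 10% FBS at 37°C and 5% CO2. They were cotransfected with full-length Nurr1 (1 μg), full-length RXRα (1 μg) and 3xNBRE- or 3xNurRE-luc reporter (6 μg) for 18 h, replated at 10,000 cells/well for 4 h, and then treated with ligand or vehicle in quadruplicate for 18 h. The readout was luciferase luminescence as fold over vehicle, reported as mean ± s.e.m. (n=4) from 2 independent experiments, one-way ANOVA.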
For orientation: In a reporter assay the amount or activity of a reporter protein is the signal.

Series [9] has the same target. Briefly: Modulation of full length human Nurr1 expressed in SKNBE(2) cells co-transfected with RXRalpha and luciferase reporter plasmid harboring NBRE response element assessed as increase in luciferase activity incubated for 18 hrs by luciferase-reporter gene assay. The note with it: SKNBE2, filed as modulator, dose 0.0002-200 µM. An outline of the steps:
as §3

Series [10] has the same target. The series can be described thus: Modulation of full length human Nurr1 expressed in PC12 cells co-transfected with RXRalpha and luciferase reporter plasmid harboring NurRE response element assessed as increase in luciferase activity incubated for 18 hrs by luciferase-reporter gene assay. The note with it: PC-12, filed as modulator, dose 0.0002-200 µM. An outline of the steps:
(§4)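 PC12 cells were grown at 37°C and 5% CO2 in […] medium with 15% horse serum and 2.5% FBS. They were transfected with full-length Nurr1 (1 μg) plus full-length RXRα (1 μg) and 3xNBRE- or 3xNurRE-luciferase reporter (6 μg) for 18 h, then replated at 10,000 cells/well for 4 h. Ligand or vehicle (water, ethanol or DMSO) was added in quadruplicate for 18 h. Luminescence was read as fold change over vehicle. Results are mean ± s.e.m., n=4, from 2 independent experiments, analysed by one-way ANOVA against vehicle.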

For series [11] the target is unchanged. The series can be described thus: Modulation of full length human Nurr1 expressed in PC12 cells co-transfected with RXRalpha and luciferase reporter plasmid harboring NBRE response element assessed as increase in luciferase activity incubated for 18 hrs by luciferase-reporter gene assay. The note with it: PC-12, filed as modulator, dose 0.0002-200 µM. The method in brief: as §4

Series [12] shares this target. The series can be described thus: Modulation of full length human Nurr1 expressed in HEK293T cells co-transfected with RXRalpha and luciferase reporter plasmid harboring NurRE response element assessed as increase in luciferase activity incubated for 18 hrs by luciferase-reporter gene assay. The note with it: filed as modulator, dose 0.0002-200 µM. The method in brief: (§5)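 Full-length Nurr1 plasmid, alone (2 μg) or 1 μg plus full-length RXRα (1 μg), cotransfected with 3xNBRE- or 3xNurRE-luciferase reporter (6 μg) using Lipofectamine 2000, 18 h. Cells replated at 10,000/well for 4 h. Four ligand concentrations, or vehicle (water, ethanol or DMSO), added in quadruplicate for 18 h. Luciferase read. Fold change vs vehicle, mean ± s.e.m., one-way ANOVA vs vehicle.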

The target is the same in series [13]. The series can be described thus: Modulation of full length human Nurr1 expressed in HEK293T cells co-transfected with RXRalpha and luciferase reporter plasmid harboring NBRE response element assessed as increase in luciferase activity incubated for 18 hrs by luciferase-reporter gene assay. To be noted: filed as modulator, dose 0.0002-200 µM. An outline of the steps: as §5

The target is the same in series [14]. Briefly: Modulation of full length human Nurr1 expressed in SKNBE(2) cells co-transfected with luciferase reporter plasmid harboring NurRE response element assessed as increase in luciferase activity incubated for 18 hrs by luciferase-reporter gene assay. The note with it: SKNBE2, filed as modulator, dose 0.002-200 µM.
For series [15] the target is unchanged. The series can be described thus: Modulation of full length human Nurr1 expressed in SKNBE(2) cells co-transfected with luciferase reporter plasmid harboring NBRE response element assessed as increase in luciferase activity incubated for 18 hrs by luciferase-reporter gene assay. To be noted: SKNBE2, filed as modulator, dose 0.002-200 µM.
The target is the same in series [16]. Briefly: Modulation of full length human Nurr1 expressed in PC12 cells co-transfected with luciferase reporter plasmid harboring NurRE response element assessed as increase in luciferase activity incubated for 18 hrs by luciferase-reporter gene assay. To be noted: PC-12, filed as modulator, dose 0.002-200 µM. The method in brief: (§6)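 Here PC12 cells (FK-12 medium, 15% horse serum, 2.5% FBS, 37°C, 5% CO2) received full-length Nurr1 (2 μg) without RXRα, plus 3xNBRE- or 3xNurRE-luciferase reporter (6 μg), for 18 h. Cells were replated at 10,000/well for 4 h, then treated with ligand or vehicle in quadruplicate for 18 h. Luciferase luminescence was normalized to vehicle-treated cells. Results are mean ± s.e.m. (n=4) from 2 independent experiments, with one-way ANOVA against vehicle.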

For series [17] the target is unchanged. The series can be described thus: Modulation of full length human Nurr1 expressed in PC12 cells co-transfected with luciferase reporter plasmid harboring NBRE response element assessed as increase in luciferase activity incubated for 18 hrs by luciferase-reporter gene assay. To be noted: PC-12, filed as modulator, dose 0.002-200 µM. An outline of the steps:
as §6

Series [18] has the same target. Briefly: Modulation of full length human Nurr1 expressed in HEK293T cells co-transfected with luciferase reporter plasmid harboring NurRE response element assessed as increase in luciferase activity incubated for 18 hrs by luciferase-reporter gene assay. The note with it: filed as modulator, dose 0.002-200 µM. The method in brief:
as §5

The target is the same in series [19]. The series can be described thus: Modulation of full length human Nurr1 expressed in HEK293T cells co-transfected with luciferase reporter plasmid harboring NBRE response element assessed as increase in luciferase activity incubated for 18 hrs by luciferase-reporter gene assay. The note with it: filed as modulator, dose 0.002-200 µM. An outline of the steps:
as §5

A further series relates to HEK293T. Briefly: Modulation of Gal4-fused VP16 expressed in HEK293T cells co-transfected with UAS repoter gene assessed as increase in luciferase activity at 0.02 to 200 uM incubated for 18 hrs by luciferase reporter gene assay. The note with it: Human alphaherpesvirus 2, filed as modulator, dose 0.02-200 µM. The method in brief:
as §2

Each structure is given as a SMILES string. Activity calls are given as the source filed them. The rule behind the calls is not given here.

Chain of Nuclear receptor subfamily 4 group A member 2 (Homo sapiens) (P43354 whole entry): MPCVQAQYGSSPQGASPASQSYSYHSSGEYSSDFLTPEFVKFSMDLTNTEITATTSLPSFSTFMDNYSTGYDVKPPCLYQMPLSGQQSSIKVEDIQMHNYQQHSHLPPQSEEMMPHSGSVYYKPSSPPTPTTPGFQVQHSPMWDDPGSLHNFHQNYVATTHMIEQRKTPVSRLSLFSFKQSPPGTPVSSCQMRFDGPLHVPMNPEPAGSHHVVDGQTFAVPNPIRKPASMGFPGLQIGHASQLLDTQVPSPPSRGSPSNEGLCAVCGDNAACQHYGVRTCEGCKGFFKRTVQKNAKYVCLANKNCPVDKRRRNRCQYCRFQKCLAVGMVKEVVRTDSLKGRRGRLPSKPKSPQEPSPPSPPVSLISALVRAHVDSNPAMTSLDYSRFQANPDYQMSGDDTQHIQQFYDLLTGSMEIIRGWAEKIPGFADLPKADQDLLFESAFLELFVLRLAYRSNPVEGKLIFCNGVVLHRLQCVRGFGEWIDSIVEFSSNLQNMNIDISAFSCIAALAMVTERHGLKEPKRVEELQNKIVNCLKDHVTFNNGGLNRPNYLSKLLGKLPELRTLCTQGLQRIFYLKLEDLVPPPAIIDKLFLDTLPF

As for `O=C(O)c1ccc2nc(-c3ccc(F)cc3)[nH]c2c1`, the Activity result in the series on SK-N-BE(2) [1], in the series on HEK-293T [2] and with PC-12 [3] was “Non-Toxic” in each case.

Turning to `COc1ccc(-c2cc3onc(-c4ccccc4)c3c(=O)n2C)cc1`, the Activity entry with SK-N-BE(2) [4] was “Non-Toxic”; with PC-12 [5], “Non-Toxic”; with HEK-293T [6], “Non-Toxic”; in series [8], “Dose-Dependent Effect”; in [9] it was “Dose-Dependent Effect”; in series [10] it was “Dose-Dependent Effect”. The Activity result in series [11], in [12], in series [13], in series [14], in [15] and in series [16] was “Dose-Dependent Effect” each time. The Activity entry in series [17], in series [18] and in series [19] was “Dose-Dependent Effect” throughout. The outcome with SKNBE2, in the series with PC-12 [7] and with HEK293T was Active.

Values taken from ChEMBL document CHEMBL5030505, “Assessment of NR4A Ligands That Directly Bind and Modulate the Orphan Nuclear Receptor Nurr1” (J Med Chem, 2020).
